Laboratory results from article PMC8733272 (iScience, 2021).
Numbering of substitutions follows the chain as printed. Entries after “also recorded” stand apart in the source; their conditions may differ.

Experiments:
[1] = target: Human MDR1 efflux transporter (MDCK-MDR1 cells) (Homo sapiens, UniProt P08183); assay: MDCK-MDR1 bidirectional permeability / efflux; assay type: in vitro ADME; conditions: average of inward and outward permeability
In short: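 MDCK-MDR1 cells were seeded at 0.28×10^6 cells/mL on the apical side of transwell inserts and grown 7 days, with two media changes. Monolayers were rinsed in HBSS/1% HEPES pH 7.4. 1 μM test compound was added to the donor side (A>B and B>A); receivers held buffer with 1% BSA. Plates were shaken 2 h at 37°C. Donor was sampled at 0 and 120 min, receiver at 2 h, and quenched with acetonitrile plus internal standard for LC-MS/MS. Post-assay TEER had to exceed 430 ohm∗cm2. Papp = (dQ/dt)(1/C0)(1/A); ER = Papp B>A / Papp A>B.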

WT-Parkin = target: T1, WT-Parkin (Homo sapiens, UniProt O60260); assay: Parkin autoubiquitination by Western blot; assay type: biochemical; conditions: 5 min reaction at 37°C
T1 sequence (O60260 1-465): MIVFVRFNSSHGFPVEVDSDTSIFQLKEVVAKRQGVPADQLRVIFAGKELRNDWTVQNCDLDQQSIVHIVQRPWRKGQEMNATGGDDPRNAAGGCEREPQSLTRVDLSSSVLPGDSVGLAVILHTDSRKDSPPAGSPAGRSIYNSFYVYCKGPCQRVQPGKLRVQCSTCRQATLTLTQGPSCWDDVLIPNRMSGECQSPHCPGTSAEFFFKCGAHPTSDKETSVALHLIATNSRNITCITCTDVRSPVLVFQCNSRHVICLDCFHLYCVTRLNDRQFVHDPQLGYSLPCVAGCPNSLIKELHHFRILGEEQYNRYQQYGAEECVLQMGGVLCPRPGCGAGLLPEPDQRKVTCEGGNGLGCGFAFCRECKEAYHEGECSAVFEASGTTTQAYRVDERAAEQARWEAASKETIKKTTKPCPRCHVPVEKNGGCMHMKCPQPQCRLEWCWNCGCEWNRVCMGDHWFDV
In short: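 Untagged WT-Parkin was pre-incubated 30 min at 37°C with E1, E2 and test compound; the 2X mix held 40 nM E1, 800 nM E2 and 100 nM Parkin. Then 2X substrate mix was added (760 nM fluorescein-Ub, 50 μM ubiquitin, 10 μM pUb, 2 mM ATP) in HEPES pH 7.4 buffer with 1% DMSO, in 40 μL. Stopped after 5 min with SDS sample buffer; polyubiquitin smears were read by Western blot.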

[2] = target: T2, WT-Parkin (substrate His-Miro1 186-591) (Homo sapiens, UniProt O60260); assay: Miro1 ubiquitination assay by Western blot; assay type: biochemical; conditions: His-Miro1 (186-591) substrate
T2 sequence (O60260 1-465): T1 sequence (O60260 1-465)
In short: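 Run as the TR-FRET reaction with untagged WT-Parkin. Test compound was pre-incubated 30 min with E1, E2, Parkin and His-Miro1 186-591 (250 nM final); the 2X mix held 40 nM E1, 800 nM E2 and 100 nM Parkin. After 20 min the reaction was stopped in SDS sample buffer, then run on 4–12% bis-tris SDS-PAGE, PVDF transfer and IR-dye secondary imaging.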

[3] = target: T3, N-terminally tagged WT-Parkin (Homo sapiens, UniProt O60260); assay: In vitro ubiquitin vinyl sulfone; assay type: biochemical; conditions: 3 μM pUb, 2 h
T3 sequence (O60260 1-465): T1 sequence (O60260 1-465)
In short: (§1)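 Tagged Parkin (WT or W403A), 2 μM, incubated with 10 μM Ub-VS and 3 μM pUb. Test compound at 0, 0.09, 0.27, 0.8, 2.5, 7.4, 22.2, 66.7 and 200 μM. Buffer: 50 mM HEPES, 150 mM NaCl, 1 mM TCEP, pH 8.0. Final DMSO 2% (v/v).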

[4] = target: T4, N-terminally tagged W403A-Parkin (Homo sapiens, UniProt O60260, W403A); assay: In vitro ubiquitin vinyl sulfone; assay type: biochemical; conditions: 3 μM pUb, 1 h
T4 sequence (O60260 1-465 W403A): T1 sequence (O60260 1-465) with W403A
In short: as §1

[5] = target: T5, N-terminally tagged C431S-Parkin (Homo sapiens, UniProt O60260, C431S); assay: In vitro ubiquitin vinyl sulfone; assay type: biochemical; conditions: 200 μM compound, range of pUb concentrations
T5 sequence (O60260 1-465 C431S): T1 sequence (O60260 1-465) with C431S

pParkin = target: T6, pParkin (Homo sapiens, UniProt O60260); assay: TR-FRET autoubiquitination assay with phospho-Parkin without pUb; assay type: biochemical; conditions: TR-FRET ratio, no pUb
T6 sequence (O60260 1-465): T1 sequence (O60260 1-465)

[6] = test system: GFP-Parkin expressing HeLa cells; assay: Parkin translocation assay; assay type: cell-based
In short: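 HeLa cells stably expressing GFP-Parkin (lentiviral, blasticidin-selected, FACS-sorted for matched GFP) were seeded at 1.6×10^4 cells/well and recovered 24 h. Nuclei were Hoechst-stained 30 min. Cells were pre-treated 1 h with test compound, then given 20 μM CCCP. Live imaging every 10 min for 3 h at 20x, 37°C, 5% CO2, with 9 fields in each of 4 replicate wells.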

[7] = test system: SH-SY5Y cells expressing the MitoQC construct; assay: MitoQC mitophagy assay; assay type: cell-based; conditions: 1 h pre-incubation, Antimycin + Oligomycin
In short: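 SH-SY5Y cells carrying MitoQC were seeded at 1.6×10^4 cells/well on attachment factor and recovered 72 h. Cells were pre-treated 1 h with test compound, then given 5 μM Antimycin + 10 μM Oligomycin or DMSO for 8 h unless stated otherwise. Fixed in 2% PFA on ice 30 min, DAPI-stained, and imaged at 64x (25 fields, 4 replicate wells). mCherry puncta (mitolysosomes) were counted.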

Human MDR1 efflux transporter (MDCK-MDR1 cells), sequence (P08183 whole entry): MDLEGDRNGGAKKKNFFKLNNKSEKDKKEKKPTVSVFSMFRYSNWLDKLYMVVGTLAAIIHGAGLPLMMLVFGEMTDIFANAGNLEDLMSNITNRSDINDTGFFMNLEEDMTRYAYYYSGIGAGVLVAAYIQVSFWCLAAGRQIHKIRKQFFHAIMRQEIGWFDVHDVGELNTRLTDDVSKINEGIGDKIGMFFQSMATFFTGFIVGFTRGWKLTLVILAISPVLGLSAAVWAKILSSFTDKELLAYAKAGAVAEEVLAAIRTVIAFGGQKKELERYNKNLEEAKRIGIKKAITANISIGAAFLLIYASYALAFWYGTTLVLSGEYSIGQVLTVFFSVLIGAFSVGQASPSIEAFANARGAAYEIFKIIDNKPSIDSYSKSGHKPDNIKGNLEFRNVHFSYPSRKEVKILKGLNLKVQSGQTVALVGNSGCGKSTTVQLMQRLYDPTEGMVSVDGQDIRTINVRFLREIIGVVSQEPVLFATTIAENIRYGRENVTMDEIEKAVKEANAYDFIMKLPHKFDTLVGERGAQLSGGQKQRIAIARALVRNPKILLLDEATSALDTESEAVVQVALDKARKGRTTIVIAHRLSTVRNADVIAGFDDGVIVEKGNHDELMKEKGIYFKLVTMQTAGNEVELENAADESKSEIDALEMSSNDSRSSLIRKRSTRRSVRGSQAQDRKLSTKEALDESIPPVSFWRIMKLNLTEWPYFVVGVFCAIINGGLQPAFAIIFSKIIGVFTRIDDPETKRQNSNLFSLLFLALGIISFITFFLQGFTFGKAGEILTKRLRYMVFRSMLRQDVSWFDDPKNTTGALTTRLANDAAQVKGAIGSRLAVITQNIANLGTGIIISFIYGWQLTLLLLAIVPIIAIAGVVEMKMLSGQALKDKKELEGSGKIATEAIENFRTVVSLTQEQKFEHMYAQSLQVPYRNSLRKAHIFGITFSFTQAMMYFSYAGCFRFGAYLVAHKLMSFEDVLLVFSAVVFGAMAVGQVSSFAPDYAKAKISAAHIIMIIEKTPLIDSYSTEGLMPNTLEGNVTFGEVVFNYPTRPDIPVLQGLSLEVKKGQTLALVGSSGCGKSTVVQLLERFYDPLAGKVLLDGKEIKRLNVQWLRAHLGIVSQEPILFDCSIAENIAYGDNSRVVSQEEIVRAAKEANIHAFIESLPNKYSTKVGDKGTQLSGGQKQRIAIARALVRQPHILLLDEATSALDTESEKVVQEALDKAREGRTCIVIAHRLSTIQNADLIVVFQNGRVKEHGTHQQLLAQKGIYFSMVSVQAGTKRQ

SMILES: CO[C@H](C(=O)N1Cc2c(-c3ccc(C(=O)N4CCCc5ccccc54)cc3)cnn2C[C@H]1C(C)C)c1cnn(C)c1 (single isomer, unassigned) [BIO-2007817]
- MDR1-MDCK avg (average of Papp AB/BA) [1]: 19.8 ×10⁻⁶ cm/s
- Parkin autoubiquitination by Western blot (WT-Parkin): stimulated Parkin autoubiquitination as measured by Western blots in a concentration-dependent manner
- Miro1 ubiquitination by Western blot [2]: able to induce the appearance of monoubiquitinated forms of Miro1
- Ub-VS charging of WT-Parkin ([3]; no E1, E2 or ATP): induced the appearance of slower-migrating Parkin species in a concentration-dependent manner
- concentration above which maximal efficacy is approached in Ub-VS charging ([3]; WT-Parkin): above 20 μM
- Ub-VS charging of W403A-Parkin [4]: further stimulated exposure of the active-site C431
- Ub-VS charging of C431S-Parkin [5]: not responsive; also recorded: no activity
- activation of phospho-Parkin in the absence of pUb (pParkin): can act as an agonist for activated phospho-Parkin even in the absence of pUb
- effect on Parkin translocation rate in the presence of valspodar ([6]; HeLa cells with and without valspodar (MDR1 inhibitor)): No change in Parkin translocation rate
- effect on rate of Parkin translocation to mitochondria ([6]; eGFP-WT-Parkin HeLa, 1 h pretreatment, then CCCP): did not significantly change the rate of translocation of Parkin; also recorded: not able to promote Parkin translocation to depolarized mitochondria in HeLa cells
- effect on mitophagy, MitoQC [7]: nor promote mitophagy in MitoQC SH-SY5Y cell lines
